Article PMC5824357 (RNA, 2018)
Where two headings read alike, the source gives them in different places. Ends that are not written are not given here. λN = λN tag that binds BoxB hairpins, for tethering; HA = not defined here

Legend:
[1] = target: Dm CN9BD–CAF40 complex (Drosophila melanogaster) (UniProt Q7JVP2); experiment: ITC
F-Luc-5BoxB mRNA = experiment: Tethering assay in S2 cells, F-Luc-5BoxB reporter; type: cell-based, Drosophila melanogaster; settings: for repression/degradation activity in tethering: λN-HA-tagged, S2 cells, harvested 3 days after transfection
[2] = target: T1, Hs NOT1 CN9BD–CAF40 complex (human, UniProt A5YKK6;Q92600); experiment: pull-down
[3] = system: Dm NOT1-CN9BD–CAF40 complex; experiment: In vitro MBP pull-down, Dm CN9BD–CAF40; type: binding, Drosophila melanogaster; settings: MBP-tagged proteins, amylose resin, 50 mM HEPES pH 7.5, 200 mM NaCl, 2 mM DTT, 1 h; SDS-PAGE, Coomassie
Outline: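 Proteins were expressed in E. coli BL21 (DE3) Star overnight at 20°C. Tethered-protein constructs carried an N-terminal MBP tag and were purified by amylose resin, anion exchange and gel filtration. MBP (20 µg, negative control) or MBP fusion (40 µg) was incubated 1 h with equimolar purified CCR4–NOT modules plus amylose resin. Beads were washed five times and eluted with 25 mM maltose. Eluates were TCA-precipitated and analysed by SDS-PAGE/Coomassie.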

[4] = target: T2, Hs CAF40 (ARM domain, residues R19–E285) (human, UniProt Q92600 19-285); experiment: crystal structure
[5] = target: T1, Hs NOT1 CN9BD–CAF40 complex; experiment: crystal structure
[6] = target: T2, Hs CAF40 (ARM domain, residues R19–E285); experiment: crystal structure; remark: listed apart in the source
[7] = target: GST-tagged Hs CAF40 (ARM domain) (human, UniProt Q92600); experiment: pull-down
F-Luc-5BoxB-A95C7-HhR = experiment: Tethering assay in S2 cells, F-Luc-5BoxB-A95C7-HhR reporter; type: cell-based, Drosophila melanogaster

T1 sequence (Q92600 19-285, one chain of several): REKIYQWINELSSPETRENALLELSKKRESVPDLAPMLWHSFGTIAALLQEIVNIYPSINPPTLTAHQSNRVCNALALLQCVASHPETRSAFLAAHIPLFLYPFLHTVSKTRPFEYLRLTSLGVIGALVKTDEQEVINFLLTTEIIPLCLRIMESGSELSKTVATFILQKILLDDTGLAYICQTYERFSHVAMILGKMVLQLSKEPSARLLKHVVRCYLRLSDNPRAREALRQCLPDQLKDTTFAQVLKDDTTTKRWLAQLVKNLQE
T2 sequence (Q92600 19-285): as the sequence (Q92600 19-285, one chain of several) above
Chain of GST-tagged Hs CAF40 (ARM domain) (Q92600 19-285): as the sequence (Q92600 19-285, one chain of several) above

“Bam CBM peptide (residues D13–E36) (from UniProt P22745 13-36)” was tested, and the Kd [1] was 183 nM.

For “fragment D13–E36 fused to GST: λN-HA-GST-Bam 13–36 ({λN-HA-GST}-DDQQLDHNFKQMEEHLALMVEGNE; reading uncertain; UniProt P22745 13-36, looked up, fragment)”, the “repression/degradation activity in tethering” value (F-Luc-5BoxB mRNA) was “sufficient to induce the repression and degradation of the F-Luc-5BoxB mRNA to a similar extent as full-length Bam”.

B1: MBP-tagged full-length Bam (natural protein)
chain: MLNARDVCPEGNDDQQLDHNFKQMEEHLALMVEGNENEDPRKATCEYEDTNEDGATCTSGVLSEIQENFGRLRLCDVTAPLLEFHGLDCLQQIQKRSRHFAFDGSPAKKSRSGGVLVTGPKQKQLQKENVWNRKSKGSASADNIEKLPITIEKLHMIGLHGDCLEHNAVLRLMNLFRSLHDHLTADLGFSRQNSMPSDYLFDMPVKSTMPKSLNVRYQLQVLCTKVERFLVQQRRTLEANRHFDFEKYDECDKLLKGFASYLDNFKLLLKPKMRNRNGNSGSNADKFHTQRMERLLIGLRDWIKAAHLSVHVFNWEMDLEHRYSGAMTESHKSLNERAILLSGAELRAAEARGISAEDLFIAQRYKLGGPIYCVLEQHEFLSALIANPETYFPPSVVAICGPQKLGAVSMEQPSASEEEFEETEEVPSSPPRHTGRVPRFRS
B1: binds [2].

B2: Bam-C: Bam C-terminal fragment, residues 141–442 (protein, UniProt P22745 141-442, looked up, fragment)
chain: ADNIEKLPITIEKLHMIGLHGDCLEHNAVLRLMNLFRSLHDHLTADLGFSRQNSMPSDYLFDMPVKSTMPKSLNVRYQLQVLCTKVERFLVQQRRTLEANRHFDFEKYDECDKLLKGFASYLDNFKLLLKPKMRNRNGNSGSNADKFHTQRMERLLIGLRDWIKAAHLSVHVFNWEMDLEHRYSGAMTESHKSLNERAILLSGAELRAAEARGISAEDLFIAQRYKLGGPIYCVLEQHEFLSALIANPETYFPPSVVAICGPQKLGAVSMEQPSASEEEFEETEEVPSSPPRHTGRVPRFRS
B2 was tested, and the “repression/degradation activity in tethering” value (F-Luc-5BoxB mRNA) was “strongly impaired”.

B3: ΔCBM: Bam Δ13–36 (protein)
chain: MLNARDVCPEGNNEDPRKATCEYEDTNEDGATCTSGVLSEIQENFGRLRLCDVTAPLLEFHGLDCLQQIQKRSRHFAFDGSPAKKSRSGGVLVTGPKQKQLQKENVWNRKSKGSASADNIEKLPITIEKLHMIGLHGDCLEHNAVLRLMNLFRSLHDHLTADLGFSRQNSMPSDYLFDMPVKSTMPKSLNVRYQLQVLCTKVERFLVQQRRTLEANRHFDFEKYDECDKLLKGFASYLDNFKLLLKPKMRNRNGNSGSNADKFHTQRMERLLIGLRDWIKAAHLSVHVFNWEMDLEHRYSGAMTESHKSLNERAILLSGAELRAAEARGISAEDLFIAQRYKLGGPIYCVLEQHEFLSALIANPETYFPPSVVAICGPQKLGAVSMEQPSASEEEFEETEEVPSSPPRHTGRVPRFRS
modifications: left off: MBP, N-terminal, kept
With B3 the interaction in pull-down [3] was “abolished the interaction with the Dm CN9BD–CAF40 module in vitro” and the “repression/degradation activity in tethering” value (F-Luc-5BoxB mRNA) was “sufficient to abolish the repressive activity of Bam”.

DDQQLDHNFKQMEEHLALMVEGNE [Bam CBM peptide (residues D13–E36)]: binds [4]; binds [5].

B4: Hs NOT1 CN9BD (residues V1351–L1588) (domain or fragment)
chain: VPPQPQYSYHDINVYSLAGLAPHITLNPTIPLFQAHPQLKQCVRQAIERAVQELVHPVVDRSIKIAMTTCEQIVRKDFALDSEESRMRIAAHHMMRNLTAGMAMITCREPLLMSISTNLKNSFASALRTASPQQREMMDQAAAQLAQDNCELACCFIQKTAVEKAGPEMDKRLATEFELRKHARQEGRRYCDPVVLTYQAERMPEQIRLKVGGVDPKQLAVYEEFARNVPGFLPTNDL
B4: binds [6].

DDQQLDHNFKQMEEHLALMVEGNE (domain or fragment) [MBP-tagged Bam CBM]: binds [2]; binds [7].

B5: Bam-N: Bam N-terminal fragment, residues 1–140 (protein, UniProt P22745 1-140, looked up, fragment)
chain: MLNARDVCPEGNDDQQLDHNFKQMEEHLALMVEGNENEDPRKATCEYEDTNEDGATCTSGVLSEIQENFGRLRLCDVTAPLLEFHGLDCLQQIQKRSRHFAFDGSPAKKSRSGGVLVTGPKQKQLQKENVWNRKSKGSAS
B5 was tested, and the “F-Luc-5BoxB mRNA degradation in DCP2-depleted cells” value (F-Luc-5BoxB mRNA; DCP2 knockdown, DCP2 E361Q overexpressed) was “impaired”, the “F-Luc activity in DCP2-depleted cells” value (F-Luc-5BoxB mRNA; DCP2 knockdown, DCP2 E361Q overexpressed, F-Luc activity) was “not restored” and the “F-Luc-5BoxB mRNA degradation after NOT1 depletion” value (F-Luc-5BoxB mRNA; NOT1-depleted S2 cells) was “partially suppressed degradation of F-Luc-5BoxB mRNA”. For the same molecule, the “repression/degradation activity in tethering” value (F-Luc-5BoxB mRNA) was “retained the activity of the full-length protein” and the “repression of deadenylation-resistant reporter” value (F-Luc-5BoxB-A95C7-HhR) was “repressed the expression of this reporter in S2 cells”.
